{
  "source": "ChEMBL document CHEMBL1156469",
  "about": "(2007)",
  "key": {"Osteoblast [1]": {"system": "Osteoblast", "assay": "Increase in BMP2 mRNA levels in rat primary osteoblast cells at 1 uM by RT-PCR method", "format": "functional, cell-based", "outline": "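Cells treated with 1 μm for 48 h; BMP-2 mRNA measured by quantitative real-time RT-PCR (SYBR Green, 0.5 μm each primer, 4 mm MgCl2, fluorescence read at 82 °C) and normalized.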"}, "Rattus norvegicus": {"system": "Rattus norvegicus", "assay": "Antiapoptotic activity against osteoblasts in ovariectomized Wistar rat at 10 mg/kg after 10 weeks", "format": "functional, organism-based", "set-up": "dose 10 mg/kg", "outline": "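After 10 weeks, lumbar vertebrae were removed. Apoptotic osteoblasts were detected by TUNEL staining (Klenow FragEL) in undecalcified, plastic-embedded sections. Values are means ± S.D.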"}, "Osteoblast [2]": {"system": "Osteoblast", "assay": "Effect on serine proteinase inhibitor clade H1 gene expression in rat primary osteoblast cells assessed as expression ratio of treated to untreated control by microarray analysis", "format": "functional", "outline": "(§1)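 Resveratrol-treated and vehicle-treated primary osteoblasts were profiled on a mouse osteogenesis-focused cDNA array (GEArray Q series) built to track gene expression during osteogenic differentiation. Each gene's signal in treated cells was expressed as a ratio to untreated control.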"}, "MCF7 [3]": {"system": "MCF7", "assay": "Antitumor activity against human MCF7 cells xenografted in SCID mouse orthotropic model assessed as inhibition of 17beta estradiol-induced tumor weight at 10 mg/kg for 2 days", "format": "functional", "set-up": "scale not given: the % may be the effect or the level left", "outline": "(§2)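 Tumor cells were inoculated orthotopically into the mammary fat pad of 6-week-old female SCID mice. […] Tumor volume was calculated as LW2/2. Tumor formation was scored as mice with tumors per total (20 per group), and tumor weight as mean ± S.D. Groups were compared by one-way ANOVA with LSD post-hoc comparisons.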"}, "MCF7 [4]": {"system": "MCF7", "assay": "Antiproliferative activity against human MCF7 cells at 1 uM by flow cytometry", "format": "functional, cell-based", "outline": "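Proliferation was measured by DNA flow cytometry. Incubations were run in triplicate across three separate experiments, and values are means ± S.D.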"}, "MDA-MB-231": {"system": "MDA-MB-231", "assay": "Antitumor activity against human MDA-MB-231 cells xenografted in SCID mouse orthotropic model assessed as inhibition of 17beta estradiol-induced tumor weight at 10 mg/kg for 2 days", "format": "functional", "set-up": "scale not given: the % may be the effect or the level left", "outline": "as §2"}, "Osteoblast [5]": {"system": "Osteoblast", "assay": "Inhibition of antiapoptotic activity in rat primary osteoblast cells at 1 uM after 48 hrs in presence of BMP2-specific neutralizing antibody", "format": "functional, cell-based"}, "Osteoblast [6]": {"system": "Osteoblast", "assay": "Effect on bone morphogenetic protein 6 gene expression in rat primary osteoblast cells assessed as expression ratio of treated to untreated control by microarray analysis", "format": "functional"}, "MC3T3-E1 [7]": {"system": "MC3T3-E1", "assay": "Increase in osteopontin levels in mouse MC3T3-E1 cells at 1 uM after 72 hrs by ELISA", "format": "functional, cell-based", "outline": "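Cells treated with 1 μm for 72 h; osteocalcin or osteopontin in culture medium by sandwich ELISA, HRP-streptavidin/TMB, 450 nm; percent change versus untreated control.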"}, "MC3T3-E1 [8]": {"system": "MC3T3-E1", "assay": "Reversal of increase in ER.DNA complex in mouse MC3T3-E1 cells transfected with dominant-negative mutant Src expression vector at 1 uM by RT-PCR", "format": "functional, cell-based", "outline": "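BMP-2 promoter quantified by real-time PCR (45 cycles, 61 °C anneal), reported as IP-to-input Ct ratio. DN-Src by 3 μg vector, PP2 at 10 μM; ICI182780 and tamoxifen at indicated concentrations.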"}, "Osteoblast [9]": {"system": "Osteoblast", "assay": "Effect on fibroblast growth factor receptor 3 gene expression in rat primary osteoblast cells assessed as expression ratio of treated to untreated control by microarray analysis", "format": "functional"}, "Osteoblast [10]": {"system": "Osteoblast", "assay": "Effect on procollagen 4 alpha 6 gene expression in rat primary osteoblast cells assessed as expression ratio of treated to untreated control by microarray analysis", "format": "functional", "outline": "as §1"}, "Osteoblast [11]": {"system": "Osteoblast", "assay": "Effect on histone H1 gene expression in rat primary osteoblast cells assessed as expression ratio of treated to untreated control by microarray analysis", "format": "functional", "outline": "as §1"}, "Osteoblast [12]": {"system": "Osteoblast", "assay": "Increase in osteopontin mRNA levels in rat primary osteoblast cells at 1 uM after 72 hrs by RT-PCR", "format": "functional, cell-based", "outline": "(§3)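 Cells treated with 1 μm for 72 h; osteocalcin and osteopontin mRNA by RT-PCR, 30 cycles (95/52/72 °C, 1 min each), ethidium bromide–stained agarose gels; repeated at least twice from at least two cDNA preparations.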"}, "[13]": {"biological_target": "T1, Alkaline phosphatase (Mus musculus) (UniProt Q9EQ79)", "T1 sequence (whole entry)": "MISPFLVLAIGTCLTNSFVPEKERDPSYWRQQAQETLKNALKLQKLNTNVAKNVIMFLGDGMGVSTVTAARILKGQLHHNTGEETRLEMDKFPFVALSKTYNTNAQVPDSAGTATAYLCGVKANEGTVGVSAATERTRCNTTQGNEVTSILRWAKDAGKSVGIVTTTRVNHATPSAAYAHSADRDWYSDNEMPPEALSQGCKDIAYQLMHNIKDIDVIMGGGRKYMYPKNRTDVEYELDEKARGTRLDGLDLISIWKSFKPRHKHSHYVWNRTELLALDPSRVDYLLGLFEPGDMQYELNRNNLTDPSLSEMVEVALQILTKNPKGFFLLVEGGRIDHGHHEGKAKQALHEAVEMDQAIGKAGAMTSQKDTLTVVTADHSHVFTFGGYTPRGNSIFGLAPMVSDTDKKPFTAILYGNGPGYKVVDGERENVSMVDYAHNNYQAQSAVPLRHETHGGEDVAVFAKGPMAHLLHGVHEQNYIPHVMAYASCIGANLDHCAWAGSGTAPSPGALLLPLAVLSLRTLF", "assay": "Inhibition of induction of ALP activity in mouse MC3T3-E1 cells at 1 uM after 48 hrs in presence of BMP2-specific neutralizing antibody", "format": "cell-based"}, "Osteoblast [14]": {"system": "Osteoblast", "assay": "Effect on FMS-like tyrosine kinase 1 gene expression in rat primary osteoblast cells assessed as expression ratio of treated to untreated control by microarray analysis", "format": "functional"}, "[15]": {"assay": "Reversal of induction in BMP2 expression in mouse MC3T3-E1 cells transfected with dominant-negative mutant Src expression vector at 1 uM by Western blot", "format": "functional, cell-based", "outline": "(§4)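 Src phosphorylation, ERα nuclear translocation and BMP-2 protein analysed by Western blot with ECL detection. Three independent experiments.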"}, "Osteoblast [16]": {"system": "Osteoblast", "assay": "Increase in BMP2 levels in rat primary osteoblast cells at 1 uM after 48 hrs by ELISA", "format": "functional, cell-based", "outline": "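Culture medium collected after 48 h treatment at indicated concentrations; BMP-2 sandwich ELISA, 2 h room temperature incubation, HRP-streptavidin with TMB, absorbance at 450 nm; expressed as percent change versus untreated control.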"}, "Osteoblast [17]": {"system": "Osteoblast", "assay": "Effect on procollagen 4 alpha 4 gene expression in rat primary osteoblast cells assessed as expression ratio of treated to untreated control by microarray analysis", "format": "functional", "outline": "as §1"}, "MG-63": {"system": "MG-63", "assay": "Increase in osteopontin mRNA levels in human MG63 cells at 1 uM after 72 hrs by RT-PCR", "format": "functional, cell-based", "outline": "as §3"}, "Osteoblast [18]": {"system": "Osteoblast", "assay": "Effect on procollagen 1 alpha 1 gene expression in rat primary osteoblast cells assessed as expression ratio of treated to untreated control by microarray analysis", "format": "functional", "outline": "as §1"}, "MC3T3-E1 [19]": {"system": "MC3T3-E1", "assay": "Increase in osteopontin mRNA levels in mouse MC3T3-E1 cells at 1 uM after 72 hrs by RT-PCR", "format": "functional, cell-based", "outline": "as §3"}, "MC3T3-E1 [20]": {"system": "MC3T3-E1", "assay": "Reversal of induction in nuclear translocation of ERalpha in mouse MC3T3-E1 cells at 1 uM in presence of PP2", "format": "functional, cell-based", "outline": "as §4"}, "Osteoblast [21]": {"system": "Osteoblast", "assay": "Effect on MAD homolog 4 gene expression in rat primary osteoblast cells assessed as expression ratio of treated to untreated control by microarray analysis", "format": "functional"}, "Osteoblast [22]": {"system": "Osteoblast", "assay": "Reversal of increase in ER.DNA complex in rat primary osteoblast cells at 1 uM by RT-PCR in presence of PP2", "format": "functional, cell-based"}, "Osteoblast [23]": {"system": "Osteoblast", "assay": "Effect on procollagen 6 alpha 1 gene expression in rat primary osteoblast cells assessed as expression ratio of treated to untreated control by microarray analysis", "format": "functional", "outline": "as §1"}},
  "note": "Active and inactive are the calls of the source. No cut-off for these calls is given here.",
  "data": [
    {"smiles": "Oc1ccc(/C=C/c2cc(O)cc(O)c2)cc1", "note": "[RESVERATROL]", "values": [
      {"measurement": "Activity", "setting": "Osteoblast [1]", "result": "Active"},
      {"measurement": "Activity", "setting": "Rattus norvegicus", "result": "Active"},
      {"measurement": "Ratio", "setting": "Osteoblast [2]", "result": 2.82},
      {"measurement": "Activity", "setting": "MCF7 [3]", "result": 54.6, "unit": "%"},
      {"measurement": "Activity", "setting": "MCF7 [4]", "result": "Active"},
      {"measurement": "Activity", "setting": "MDA-MB-231", "result": 43.6, "unit": "%"},
      {"measurement": "Activity", "setting": "Osteoblast [5]", "result": "Active"},
      {"measurement": "Ratio", "setting": "Osteoblast [6]", "result": 3.38},
      {"measurement": "Activity", "setting": "MC3T3-E1 [7]", "result": "Active"},
      {"measurement": "Activity", "setting": "MC3T3-E1 [8]", "result": "Active"},
      {"measurement": "Ratio", "setting": "Osteoblast [9]", "result": 0.9},
      {"measurement": "Ratio", "setting": "Osteoblast [10]", "result": 3.689},
      {"measurement": "Ratio", "setting": "Osteoblast [11]", "result": 0.44},
      {"measurement": "Activity", "setting": "Osteoblast [12]", "result": "Active"},
      {"measurement": "Activity", "setting": "[13]", "result": "Active"},
      {"measurement": "Ratio", "setting": "Osteoblast [14]", "result": 0.41},
      {"measurement": "Activity", "setting": "[15]", "result": "Active"},
      {"measurement": "Activity", "setting": "Osteoblast [16]", "result": "Dose-dependent effect"},
      {"measurement": "Ratio", "setting": "Osteoblast [17]", "result": 4.98},
      {"measurement": "Activity", "setting": "MG-63", "result": "Active"},
      {"measurement": "Ratio", "setting": "Osteoblast [18]", "result": 9.67},
      {"measurement": "Activity", "setting": "MC3T3-E1 [19]", "result": "Active"},
      {"measurement": "Activity", "setting": "MC3T3-E1 [20]", "result": "Active"},
      {"measurement": "Ratio", "setting": "Osteoblast [21]", "result": 2.63},
      {"measurement": "Activity", "setting": "Osteoblast [22]", "result": "Active"},
      {"measurement": "Ratio", "setting": "Osteoblast [23]", "result": 2.35}
    ]}
  ]
}
